From ChEMBL document CHEMBL1781887, “Sulfoximine-substituted trifluoromethylpyrimidine analogs as inhibitors of proline-rich tyrosine kinase 2 (PYK2) show reduced hERG activity” (Bioorg Med Chem Lett, 2009)
Each block holds one compound with its values, some of them ahead of it.

Columns and labels:
hERG (KCNH2) = hERG (KCNH2) (Homo sapiens, UniProt Q12809); experiment: Inhibition of [3H]dofetilide binding to human ERG expressed in HEK293 cells at 10 uM; type: cell-based; conditions: HEK293 cells that express human ERG, probe [3H]dofetilide
[1] = (§1) Apparent permeability from apical to basolateral side of MDCK cells; type: ADME, cell-based, Canis lupus familiaris; conditions: dog
How it was run: (§2)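 Madin–Darby canine kidney cell monolayers. Permeability measured in the apical-to-basolateral direction and reported as Papp.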

Rattus norvegicus = experiment: Average free plasma concentration in Sprague-Dawley rat at 10 mg/kg, po; type: ADME, organism-based; parameters: dose 10 mg/kg, route oral; conditions: in vivo
How it was run: (§3)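 Sprague–Dawley rats given a single 10 mg/kg oral dose. Cmax and AUCinf taken from the plasma concentration–time profile. Cave calculated as AUCinf divided by the dosing interval in h. Free concentration refers to the unbound fraction in plasma. Values are means of two experiments.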

[2] = Volume of distribution at steady state in Sprague-Dawley rat at 1 mg/kg, iv; type: ADME, organism-based; parameters: dose 1 mg/kg, route intravenous; conditions: in vivo, read-out: Vdss
How it was run: (§4)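 Sprague–Dawley rats given 1.0 mg/kg iv. CL and Vdss obtained by non-compartmental fit of the plasma concentration–time profiles. Values are means of two experiments.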

[3] = Lipophilicity, log D of the compound at pH 7.4; type: physicochemical; conditions: buffer
[4] = Clearance in Sprague-Dawley rat at 1 mg/kg, iv; type: ADME, organism-based; parameters: dose 1 mg/kg, route intravenous; conditions: in vivo; how it was run: as §4
[5] = Mean residence time in Sprague-Dawley rat; type: ADME, organism-based; conditions: in vivo
MDCK = experiment: as §1; type: ADME, cell-based, Canis lupus familiaris; conditions: dog; how it was run: as §2
[6] = Fraction unbound in rat plasma at 1 ug/mL; type: ADME, cell-free
How it was run: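 Rat plasma protein binding measured in vivo at a drug concentration of 1 μg/mL. Result expressed as fraction unbound (fu).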

[7] = Cmax in Sprague-Dawley rat at 10 mg/kg, po; type: ADME, organism-based; parameters: dose 10 mg/kg, route oral; conditions: in vivo; how it was run: as §3
[8] = Oral bioavailability in Sprague-Dawley rat at 10 mg/kg, po; type: ADME, organism-based; conditions: in vivo
[9] = AUC (infinity) in Sprague-Dawley rat at 10 mg/kg, po; type: ADME, organism-based; parameters: time infinity, dose 10 mg/kg, route oral; conditions: plasma; how it was run: as §3
[10] = target: T1, Protein-tyrosine kinase 2-beta (Homo sapiens, UniProt Q14289); experiment: Inhibition of PYK2 assessed as reduction in peptide substrate phosphorylation by fluorimetric method
[11] = Hepatic extraction ratio in human liver microsomes; type: ADME, Microsome; conditions: read-out: ERH
[12] = target: T1, Protein-tyrosine kinase 2-beta; experiment: Inhibition of PYK2 by PYK2-LI-COR cellular assay

hERG (KCNH2), sequence (Q12809 whole entry): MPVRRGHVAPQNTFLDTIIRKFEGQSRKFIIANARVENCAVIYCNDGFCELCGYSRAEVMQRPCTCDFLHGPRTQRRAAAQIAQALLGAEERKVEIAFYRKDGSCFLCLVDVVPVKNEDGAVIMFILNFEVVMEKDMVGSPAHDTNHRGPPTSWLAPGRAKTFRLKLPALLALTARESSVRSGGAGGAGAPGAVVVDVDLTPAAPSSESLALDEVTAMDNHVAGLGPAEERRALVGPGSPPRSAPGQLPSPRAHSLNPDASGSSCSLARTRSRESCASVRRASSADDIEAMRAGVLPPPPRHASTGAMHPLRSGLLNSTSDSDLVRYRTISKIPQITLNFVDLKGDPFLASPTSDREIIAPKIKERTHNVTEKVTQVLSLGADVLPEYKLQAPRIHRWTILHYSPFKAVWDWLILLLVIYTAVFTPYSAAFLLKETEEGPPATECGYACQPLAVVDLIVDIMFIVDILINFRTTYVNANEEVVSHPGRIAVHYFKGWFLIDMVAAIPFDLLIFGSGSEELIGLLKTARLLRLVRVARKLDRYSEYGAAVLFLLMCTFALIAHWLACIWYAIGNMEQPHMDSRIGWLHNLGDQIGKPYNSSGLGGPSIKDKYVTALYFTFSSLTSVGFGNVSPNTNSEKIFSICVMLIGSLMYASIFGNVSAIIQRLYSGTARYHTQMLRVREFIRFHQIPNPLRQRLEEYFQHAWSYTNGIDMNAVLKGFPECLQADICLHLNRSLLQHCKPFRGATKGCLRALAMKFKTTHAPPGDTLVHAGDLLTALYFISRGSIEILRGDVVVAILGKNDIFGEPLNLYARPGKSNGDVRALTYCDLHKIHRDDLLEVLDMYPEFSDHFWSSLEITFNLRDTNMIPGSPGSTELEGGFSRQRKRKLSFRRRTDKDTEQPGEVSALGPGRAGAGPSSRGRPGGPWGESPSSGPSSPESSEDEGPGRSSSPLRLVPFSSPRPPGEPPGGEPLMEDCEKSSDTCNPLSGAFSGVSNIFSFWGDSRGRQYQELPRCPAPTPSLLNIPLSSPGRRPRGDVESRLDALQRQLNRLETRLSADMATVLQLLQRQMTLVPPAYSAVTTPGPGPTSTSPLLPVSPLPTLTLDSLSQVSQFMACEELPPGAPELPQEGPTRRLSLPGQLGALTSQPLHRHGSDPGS
T1 sequence (Q14289 whole entry): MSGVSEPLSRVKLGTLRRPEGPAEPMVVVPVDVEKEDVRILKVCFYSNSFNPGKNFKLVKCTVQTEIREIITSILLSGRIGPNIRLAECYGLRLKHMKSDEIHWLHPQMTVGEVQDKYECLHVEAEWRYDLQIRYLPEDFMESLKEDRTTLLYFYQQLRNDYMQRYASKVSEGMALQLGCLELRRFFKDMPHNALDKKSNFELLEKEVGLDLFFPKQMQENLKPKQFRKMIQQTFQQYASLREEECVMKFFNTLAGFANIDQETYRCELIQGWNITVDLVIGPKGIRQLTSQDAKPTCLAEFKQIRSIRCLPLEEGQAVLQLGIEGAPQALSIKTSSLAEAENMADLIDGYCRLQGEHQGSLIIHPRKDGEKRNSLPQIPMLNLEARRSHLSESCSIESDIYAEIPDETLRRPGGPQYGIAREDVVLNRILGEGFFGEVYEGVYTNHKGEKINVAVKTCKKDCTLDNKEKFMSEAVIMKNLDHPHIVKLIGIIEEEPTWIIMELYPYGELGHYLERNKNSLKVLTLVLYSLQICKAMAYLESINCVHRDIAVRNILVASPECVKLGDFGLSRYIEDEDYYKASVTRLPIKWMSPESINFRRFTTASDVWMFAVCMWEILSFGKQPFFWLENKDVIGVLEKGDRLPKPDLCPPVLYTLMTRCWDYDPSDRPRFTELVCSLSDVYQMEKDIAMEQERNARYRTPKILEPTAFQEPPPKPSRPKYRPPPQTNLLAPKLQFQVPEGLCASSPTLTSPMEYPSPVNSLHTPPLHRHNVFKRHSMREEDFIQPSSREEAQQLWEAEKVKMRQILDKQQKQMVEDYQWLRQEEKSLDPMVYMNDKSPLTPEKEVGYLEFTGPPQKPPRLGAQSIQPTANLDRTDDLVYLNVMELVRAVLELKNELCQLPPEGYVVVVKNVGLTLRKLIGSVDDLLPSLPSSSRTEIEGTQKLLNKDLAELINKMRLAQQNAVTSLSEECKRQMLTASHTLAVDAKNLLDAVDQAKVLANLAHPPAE

Papp A→B [1]: 9.2 ×10⁻⁶ cm/s
SMILES: CN(c1ccccc1CNc1nc(Nc2ccc3c(c2)CC(=O)N3)ncc1C(F)(F)F)S(C)(=O)=O
inhibition at 10 µM (hERG (KCNH2)): 41%

Cp(f) (Rattus norvegicus): 76 nM | Vd [2]: 13 L/kg | logD [3]: 1.7 | clearance [4]: 74 mL/min/kg | MRT [5]: 2.3 h | Papp (MDCK): 5.1 ×10⁻⁶ cm/s | fraction unbound at 1 ug/mL [6]: 0.36 | Cmax [7]: 720 nM | bioavailability [8]: 100% | AUC(0-inf) [9]: 5 µM·h
SMILES: CN=[S+](C)([O-])c1ccc(Nc2ncc(C(F)(F)F)c(N[C@@H]3CCC[C@H]3N(C)C)n2)cc1 (stereo in doubt; (S)-14a)

Papp A→B [1]: 5.3 ×10⁻⁶ cm/s
SMILES: CNS(=O)(=O)c1ccc(Nc2ncc(C(F)(F)F)c(N[C@@H]3CCC[C@H]3N(C)C)n2)cc1
inhibition at 10 µM (hERG (KCNH2)): 50%

IC50 [10]: 21 nM | Papp A→B [1]: 7.8 ×10⁻⁶ cm/s | hepatic extraction ratio [11]: 0.58 | IC50 [12]: 24 nM
SMILES: CC[S+]([O-])(=NC)c1ccc(Nc2ncc(C(F)(F)F)c(N[C@@H]3CCC[C@H]3N(C)C)n2)cc1 (stereo partly drawn)
inhibition at 10 µM (hERG (KCNH2)): 2%

Papp (MDCK): 8.3 ×10⁻⁶ cm/s
SMILES: CCN=[S+](C)([O-])c1ccc(Nc2ncc(C(F)(F)F)c(N[C@@H]3CCC[C@H]3N(C)C)n2)cc1 (stereo in doubt; (S)-14b)

Papp A→B [1]: 4.8 ×10⁻⁶ cm/s
SMILES: CN(C)[C@@H]1CCC[C@H]1Nc1nc(Nc2ccc(S(=O)(=O)NC3CC3)cc2)ncc1C(F)(F)F
inhibition at 10 µM (hERG (KCNH2)): 76%

Papp (MDCK): 5.7 ×10⁻⁶ cm/s
SMILES: CN=[S+](C)([O-])c1ccc(Nc2ncc(C(F)(F)F)c(N[C@@H]3CCC[C@H]3N(C)C)n2)cc1 (stereo in doubt; (R)-14a)

Papp (MDCK): 9.3 ×10⁻⁶ cm/s
SMILES: CCN=[S+](C)([O-])c1ccc(Nc2ncc(C(F)(F)F)c(N[C@@H]3CCC[C@H]3N(C)C)n2)cc1 (stereo in doubt; (R)-14b)

Papp A→B [1]: 4.7 ×10⁻⁶ cm/s
SMILES: CCN=[S+](C)([O-])c1ccc(Nc2ncc(C(F)(F)F)c(N[C@@H]3CCC[C@H]3N(C)C)n2)cc1 (mixture of isomers)
inhibition at 10 µM (hERG (KCNH2)): 5.9%

Vd [2]: 13 L/kg | logD [3]: 1.5 | clearance [4]: 42 mL/min/kg | MRT [5]: 3.7 h | Papp A→B [1]: 9.5 ×10⁻⁶ cm/s | fraction unbound at 1 ug/mL [6]: 0.3
SMILES: CN(C)[C@@H]1CCC[C@H]1Nc1nc(Nc2ccc(S(C)(=O)=O)cc2)ncc1C(F)(F)F

IC50 [10]: 65 nM | Papp A→B [1]: 1 ×10⁻⁶ cm/s | hepatic extraction ratio [11]: < 0.29 | IC50 [12]: 320 nM
SMILES: CN(C)[C@@H]1CCC[C@H]1Nc1nc(Nc2ccc([S+](C)(=N)[O-])cc2)ncc1C(F)(F)F (mixture of isomers)
inhibition at 10 µM (hERG (KCNH2)): 12%

Papp A→B [1]: 4.4 ×10⁻⁶ cm/s
SMILES: CN=[S+](C)([O-])c1ccc(Nc2ncc(C(F)(F)F)c(N[C@@H]3CCC[C@H]3N(C)C)n2)cc1 (mixture of isomers)

IC50 [10]: 22 nM | Papp A→B [1]: 6.6 ×10⁻⁶ cm/s | hepatic extraction ratio [11]: 0.78 | IC50 [12]: 34 nM
SMILES: CC(C)N=[S+](C)([O-])c1ccc(Nc2ncc(C(F)(F)F)c(N[C@@H]3CCC[C@H]3N(C)C)n2)cc1 (mixture of isomers)
inhibition at 10 µM (hERG (KCNH2)): 8.4%
